Data on eleven compounds can be found in ChEMBL document CHEMBL1126216, “Amide, urea, and carbamate analogues of the muscarinic agent [4-[[N-(3-chlorophenyl)carbamoyl]oxy]-2-butynyl]trimethylammonium chloride” (1992).

Experiment [1] concerns Rattus norvegicus. Kind of experiment: In vivo intravenous dose required to produce a half maximal pressor response in the pithed rat. In kind it is functional. In outline: (§1)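 Male Sprague-Dawley rats (250-300 g), anesthetized with sodium amytal (125 mg/kg ip), intubated, pithed; body temperature held at 37 °C; 30 min stabilization. Ganglionic nicotinic block with pentolinium tartrate (18.5 μmol/kg iv) 20 min before agonist. Drugs in 0.9% saline, iv, 0.1 mL/100 g. Mean arterial pressure recorded; two or three compounds per rat; five to eight rats per compound.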

The test system of experiment [2] is Muscarinic acetylcholine receptor M1 (Oryctolagus cuniculus).
Experiment [3] concerns Rattus norvegicus. Kind of experiment: In vivo intrinsic pressor activity for its ability to maximally elevate arterial pressure in pithed rat. In kind it is functional, Artery. In outline: as §1

On to `C[C@@H](C#CC[N+](C)(C)C)OC(=O)Nc1ccc(Cl)cc1`, for which the ED50 with Rattus norvegicus [1] came to 0.008 µmol/kg. Besides, the KA in experiment [2] is 0.18 µM. This compound had an IPA in the experiment with Rattus norvegicus [3] of 0.66.
Take `CC(C#CC[N+](C)(C)C)N(C)C(=O)Cc1cccc(Cl)c1` (configuration not stated): the 50% effect level with Rattus norvegicus [1] (ED50) was put at a dose of 1.48 µmol/kg. The compound also had a KA in experiment [2] of 416 µM. Also, in the experiment with Rattus norvegicus [3], the IPA is on record as 1.
`C[C@H](C#CC[N+](C)(C)C)OC(=O)Nc1ccc(Cl)cc1` showed an ED50 in the experiment with Rattus norvegicus [1] of 0.039 µmol/kg. Besides, the KA in experiment [2] was found to be 0.49 µM. In the experiment with Rattus norvegicus [3], the IPA is recorded as 0.8.
`CN(CC#CC[N+](C)(C)C)C(=O)Cc1cccc(Cl)c1` came in with an ED50 in the experiment on Rattus norvegicus [1] of 0.92 µmol/kg. This compound also came in with a KA in experiment [2] of 20.2 µM. In the experiment with Rattus norvegicus [3], the IPA amounted to 1.
For `CC(C#CC[N+](C)(C)C)OC(=O)Nc1cccc(Cl)c1` (racemic) the same measures were 0.09 µmol/kg, 1.46 µM and 0.76.
For `CN(CC#CC[N+](C)(C)C)C(=O)Nc1cccc(Cl)c1` the same measures were 0.55 µmol/kg, 24.8 µM and 1.
For `CC(C#CC[N+](C)(C)C)OC(=O)Nc1ccc(Cl)cc1` (racemic) the same measures were 0.029 µmol/kg, 0.48 µM and 0.75.
Regarding `C[N+](C)(C)CC#CCOC(=O)Nc1cccc(Cl)c1`, the ED50 with Rattus norvegicus [1] was 0.45 µmol/kg. The same compound returned an IPA in the experiment on Rattus norvegicus [3] of 1.
In turn, `C[C@H](C#CC[N+](C)(C)C)OC(=O)Nc1cccc(Cl)c1` returned an ED50 in the experiment with Rattus norvegicus [1] of 0.18 µmol/kg. Also, the KA in experiment [2] worked out at 0.78 µM. The compound further came in with an IPA with Rattus norvegicus [3] of 1.
For `C[C@@H](C#CC[N+](C)(C)C)OC(=O)Nc1cccc(Cl)c1` the same measures were 0.12 µmol/kg, 2.12 µM and 0.7.
The like results for `CC(C#CC[N+](C)(C)C)N(C)C(=O)Nc1cccc(Cl)c1` (configuration not stated) were, in that order, 0.69 µmol/kg, 83.3 µM and 1.

One may read the ED50 as the dose at which the effect has come halfway, by size or by number of responders. Low readings indicate an effect at a small dose, high ones a need for a large dose.
